Measured values as given in ChEMBL document CHEMBL1144439, “A novel class of in vivo active anticancer agents: achiral seco-amino- and seco-hydroxycyclopropylbenz[e]indolone (seco-CBI) analogues of the duocarmycins and CC-1065” (J Med Chem, 2005).
Each block holds one compound with its values, some of them ahead of it.

How the values were obtained:
[1] = The concentration required for inhibiting the growth of the murine B16-F0 melanoma cells by 50%; assay type: functional; conditions: Mus musculus, B16F0
In short: (§1)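 MTT growth inhibition in murine lines grown in DMEM with 10% FBS, HEPES, glutamine, pen/strep at 37 °C, 5% CO2. Seeded 80 000 cells/well, continuous drug exposure (DMSO stock diluted in DMEM) for 72 h, quadruplicate wells per concentration. MTT added for 4 h, formazan dissolved in acid 2-propanol, read at 570 nm (reference 630 nm). IC50 extrapolated from averaged absorbance curves.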

[2] = tested on: L1210; test: The concentration required for inhibiting the growth of the murine L1210 leukemia cells by 50%; assay type: functional, cell-based; conditions: Mus musculus; in short: as §1
[3] = tested on: TK-10; test: Concentration required to kill 50% of human TK-10 renal cancer cells; assay type: functional
In short: (§2)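 NCI 60-cell human cancer panel run at the National Cancer Institute. Cells exposed to compound for 48 h, with a sulforhodamine B read-out.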

[4] = tested on: SK-OV-3; test: Concentration required to kill 50% of human SK-OV-3 ovarian cancer cells; assay type: functional
In short: (§3)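 NCI 60-cell-line human tumour panel. Continuous 48 h drug exposure, then sulforhodamine B assay for cell viability. […] GI50 and TGI are generated from the same curves.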

[5] = tested on: OVCAR-5; test: Concentration required to kill 50% of human OVCAR-5 ovarian cancer cells; assay type: functional; in short: as §3
[6] = tested on: OVCAR-4; test: Concentration required to kill 50% of human OVCAR-4 ovarian cancer cells; assay type: functional; in short: as §3
[7] = tested on: DU-145; test: Concentration required to kill 50% of human DU-145 prostate cancer cells; assay type: functional; in short: as §3
[8] = tested on: NCI-H23; test: Concentration required to kill 50% of human NCI-H23 non-small cell lung cancer cells; assay type: functional; in short: as §3
[9] = tested on: HCT-15; test: Concentration required to kill 50% of human HCT-15 colon cancer cells; assay type: functional; in short: as §3
[10] = tested on: SNB-75; test: Concentration required to kill 50% of human SNB-75 CNS cancer cells; assay type: functional; in short: as §3
[11] = tested on: UO-31; test: Concentration required to kill 50% of human UO-31 renal cancer cells; assay type: functional; in short: as §2
[12] = tested on: HCT-116; test: Concentration required to kill 50% of human HCT116 colon cancer cells; assay type: functional; in short: as §3
[13] = tested on: UACC-62; test: Concentration required to kill 50% of human UACC-62 melanoma cells; assay type: functional; in short: as §2
[14] = tested on: NCI/ADR-RES; test: Concentration required to kill 50% of human NCI/ADR-RES breast cancer cells; assay type: functional; in short: as §3
[15] = tested on: A498; test: Concentration required to kill 50% of human A-498 renal cancer cells; assay type: functional; in short: as §3
[16] = tested on: MDA-N; test: Concentration required to kill 50% of human MDA-N breast cancer cells; assay type: functional; in short: as §3
[17] = tested on: K562; test: Concentration required to kill 50% of human K-562 leukemia cells; assay type: functional; in short: as §3
[18] = tested on: SK-MEL-2; test: Concentration required to kill 50% of human SK-MEL-2 melanoma cells; assay type: functional; in short: as §3
[19] = tested on: SF-268; test: Concentration required to kill 50% of human SF-268 CNS cancer cells; assay type: functional; in short: as §3
[20] = tested on: SF-295; test: Concentration required to kill 50% of human SF-295 CNS cancer cells; assay type: functional; in short: as §3
[21] = tested on: COLO 205; test: Concentration required to kill 50% of human COLO 205 colon cancer cells; assay type: functional; in short: as §3
[22] = tested on: PC-3; test: Concentration required to kill 50% of human PC-3 prostate cancer cells; assay type: functional; in short: as §3
[23] = tested on: K562; test: The concentration required for inhibiting the growth of the human K562 chronic myeloid leukemia cells by 50%; assay type: functional, cell-based
In short: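 Drug exposure was […] in the dark, then cells were washed and plated at 10⁴ cells/well, eight wells per sample, and incubated 4 days. MTT was added for 5 h, formazan dissolved in DMSO and read at 550 nm.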

[24] = tested on: EKVX; test: Concentration required to kill 50% of human EKVX non-small cell lung cancer cells; assay type: functional; in short: as §3
[25] = tested on: SN12C; test: Concentration required to kill 50% of human SN12C renal cancer cells; assay type: functional; in short: as §3
[26] = tested on: KM12; test: Concentration required to kill 50% of human KM12 colon cancer cells; assay type: functional; in short: as §3
[27] = tested on: BT-549; test: Concentration required to kill 50% of human BT-549 breast cancer cells; assay type: functional; in short: as §3
[28] = tested on: NCI-H460; test: Concentration required to kill 50% of human NCI-H460 non-small cell lung cancer cells; assay type: functional; in short: as §3
[29] = tested on: SK-MEL-28; test: Concentration required to kill 50% of human SK-MEL-28 melanoma cells; assay type: functional; in short: as §3
[30] = tested on: Hs-578T; test: Concentration required to kill 50% of human Hs 578.T breast cancer cells; assay type: functional; in short: as §3
[31] = tested on: SNB-19; test: Concentration required to kill 50% of human SNB-19 CNS cancer cells; assay type: functional; in short: as §3
[32] = Concentration required to kill 50% of human U-251 CNS cancer cells; assay type: functional; in short: as §2
[33] = tested on: OVCAR-8; test: Concentration required to kill 50% of human OVCAR-8 ovarian cancer cells; assay type: functional; in short: as §3
[34] = tested on: ACHN; test: Concentration required to kill 50% of human ACHN renal cancer cells; assay type: functional; in short: as §3
[35] = tested on: HOP-92; test: Concentration required to kill 50% of human HOP-92 non-small cell lung cancer cells; assay type: functional; in short: as §3
[36] = tested on: RXF 393; test: Concentration required to kill 50% of human RXF 393 renal cancer cells; assay type: functional; in short: as §3
[37] = tested on: IGROV-1; test: Concentration required to kill 50% of human IGROV1 ovarian cancer cells; assay type: functional; in short: as §3
[38] = tested on: NCI-H322M; test: Concentration required to kill 50% of human NCI-H322M non-small cell lung cancer cells; assay type: functional; in short: as §3
[39] = tested on: NCI-H226; test: Concentration required to kill 50% of human NCI-H226 non-small cell lung cancer cells; assay type: functional; in short: as §3
[40] = tested on: NCI-H522; test: Concentration required to kill 50% of human NCI-H522 non-small cell lung cancer cells; assay type: functional; in short: as §3
[41] = tested on: HCC 2998; test: Concentration required to kill 50% of human HCC2998 colon cancer cells; assay type: functional; in short: as §3
[42] = tested on: A549; test: Concentration required to kill 50% of human A549/ATCC non-small cell lung cancer cells; assay type: functional; in short: as §3
[43] = tested on: CAKI-1; test: Concentration required to kill 50% of human CAKI-1 renal cancer cells; assay type: functional; in short: as §3
[44] = tested on: HOP-62; test: Concentration required to kill 50% of human HOP-62 non-small cell lung cancer cells; assay type: functional; in short: as §3
[45] = tested on: Malme-3M; test: Concentration required to kill 50% of human MALME-3M melanoma cells; assay type: functional; in short: as §3
[46] = tested on: SW-620; test: Concentration required to kill 50% of human SW-620 colon cancer cells; assay type: functional; in short: as §3
[47] = tested on: HL-60; test: Concentration required to kill 50% of human HL-60 leukemia cells; assay type: functional; in short: as §3
[48] = tested on: HT-29; test: Concentration required to kill 50% of human HT-29 colon cancer cells; assay type: functional; in short: as §3
[49] = Concentration required to kill 50% of human RPMI-8226 leukemia cells; assay type: functional; in short: as §3
[50] = tested on: LOX IMVI; test: Concentration required to kill 50% of human LOX IMVI melanoma cells; assay type: functional; in short: as §3
[51] = tested on: MOLT-4; test: Concentration required to kill 50% of human MOLT-4 leukemia cells; assay type: functional; in short: as §3
[52] = tested on: MDA-MB-231; test: Concentration required to kill 50% of human MDA-MB-231/ATCC breast cancer cells; assay type: functional; in short: as §3
[53] = tested on: 786-0; test: Concentration required to kill 50% of human 786-0 renal cancer cells; assay type: functional; in short: as §3
[54] = tested on: MCF7S; test: Concentration required to kill 50% of human MCF-7 breast cancer cells; assay type: functional; in short: as §3
[55] = tested on: SK-MEL-5; test: Concentration required to kill 50% of human SK-MEL-5 melanoma cells; assay type: functional; in short: as §3
[56] = tested on: OVCAR-3; test: Concentration required to kill 50% of human OVCAR-3 ovarian cancer cells; assay type: functional; in short: as §3
[57] = Concentration required to kill 50% of human T-47D breast cancer cells; assay type: functional, Cancer cell lines; in short: as §2
[58] = tested on: SF-539; test: Concentration required to kill 50% of human SF-539 CNS cancer cells; assay type: functional; in short: as §3

SMILES: COc1cc2cc(C(=O)Nc3cc(N)c4ccccc4c3CCOC(C)=O)[nH]c2c(OC)c1OC
IC50 [1]: 54000 nM
IC50 [2]: 53000 nM

SMILES: COc1cc2cc(C(=O)Nc3cc(NCc4ccccc4)c4ccccc4c3CCCl)[nH]c2c(OC)c1OC
IC50 [1]: 5400 nM

SMILES: COc1ccc(/C=C/C(=O)Nc2cc(N)c3ccccc3c2CCCl)c(OC)n1
IC50 [1]: 62 nM
IC50 [2]: 180 nM

SMILES: COc1ccc(/C=C/C(=O)Nc2cc(N)c3ccccc3c2CCCl)nc1
IC50 [1]: 750 nM
IC50 [2]: 550 nM

SMILES: COc1cc2cc(C(=O)Nc3cc(N)c4ccccc4c3CCCl)[nH]c2c(OC)c1OC [CENTANAMYCIN]
Log 10 LC50 [3]: -4.33
Log 10 LC50 [4]: >-4.3
Log 10 LC50 [5]: -4.43
Log 10 LC50 [6]: >-4.3
Log 10 LC50 [7]: >-4.3
Log 10 LC50 [8]: -5.07
Log 10 LC50 [9]: >-4.3
Log 10 LC50 [10]: -5.78
Log 10 LC50 [11]: >-4.3
Log 10 LC50 [12]: -4.67
Log 10 LC50 [13]: -6.49
Log 10 LC50 [14]: -4.33
Log 10 LC50 [15]: >-4.3
IC50 [1]: 150 nM
Log 10 LC50 [16]: >-4.3
Log 10 LC50 [17]: >-4.3
Log 10 LC50 [18]: -6.74
Log 10 LC50 [19]: >-4.3
Log 10 LC50 [20]: >-4.3
Log 10 LC50 [21]: -4.69
Log 10 LC50 [22]: -4.81
IC50 [23]: 45 nM
Log 10 LC50 [24]: -4.73
Log 10 LC50 [25]: -5.65
Log 10 LC50 [26]: >-4.3
Log 10 LC50 [27]: -5.76
Log 10 LC50 [28]: -4.81
Log 10 LC50 [29]: >-4.3
Log 10 LC50 [30]: >-4.3
Log 10 LC50 [31]: >-4.3
Log 10 LC50 [32]: -5.21
Log 10 LC50 [33]: -4.69
Log 10 LC50 [34]: >-4.3
Log 10 LC50 [35]: -4.42
Log 10 LC50 [36]: -6.86
Log 10 LC50 [37]: >-4.3
Log 10 LC50 [38]: >-4.3
Log 10 LC50 [39]: >-4.3
Log 10 LC50 [40]: -5.53
Log 10 LC50 [41]: -6.65
Log 10 LC50 [42]: >-4.3
Log 10 LC50 [43]: >-4.3
Log 10 LC50 [44]: >-4.3
Log 10 LC50 [45]: >-4.3
Log 10 LC50 [46]: >-4.3
Log 10 LC50 [47]: >-4.3
Log 10 LC50 [48]: -4.41
Log 10 LC50 [49]: >-4.3
Log 10 LC50 [50]: -4.75
Log 10 LC50 [51]: >-4.3
IC50 [2]: 180 nM
Log 10 LC50 [52]: -4.58
Log 10 LC50 [53]: -4.58
Log 10 LC50 [54]: -4.54
Log 10 LC50 [55]: -4.85
Log 10 LC50 [56]: >-4.3
Log 10 LC50 [57]: >-4.3
Log 10 LC50 [58]: >-4.3

The next lines start with results.

IC50 [2]: 41000 nM
SMILES: COc1cc2cc(C(=O)Nc3cc(N)c4ccccc4c3CCO)[nH]c2c(OC)c1OC
IC50 [1]: 60000 nM

IC50 [2]: 51000 nM
SMILES: COc1cc2cc(C(=O)Nc3cc(OCc4ccccc4)c4ccccc4c3CCCl)[nH]c2c(OC)c1OC
IC50 [1]: > 100000 nM
